From ChEMBL document CHEMBL1122917, “Vinblastin-23-oyl amino acid derivatives: chemistry, physicochemical data, toxicity, and antitumor activities against P388 and L1210 leukemias” (J Med Chem, 1985)
Several values for one entry are separate records, joined by “and”; a condition that tells them apart may be missing. Equal values may be shown once.

Tests used:
Mus musculus [1] = assay: Percent increase in life span of DBA2 mice after inoculation with L1210 leukemia intravenously at a dose of 2 mg/kg per day; format: functional; conditions: route intravenous
Mus musculus [2] = assay: Percent increase in life span at dose 1.5 mg/kg/day in 10 mice implanted with P388 leukemia cell line; format: functional
Mus musculus [3] = assay: Number of survivors of BDF1 mice on 30th day after inoculation with P388 leukemia cell line intraperitoneally at a dose of 2.7 mg/kg/day; 0/11; conditions: route intraperitoneal
Mus musculus [4] = assay: Number of survivors of DBA2 mice on 30th day after inoculation with L1210 leukemia cell line intravenously at a dose of 1 mg/kg/day; 0/10; format: functional; conditions: route intravenous
Mus musculus [5] = assay: Percent increase in life span of BDF1 mice after inoculation with P388 leukemia intraperitoneally at a dose of 2.7 mg/kg per day; conditions: P388, ip
Mus musculus [6] = assay: Number of survivors on 30th day at dose 7 mg/kg/day in 9 mice implanted with P388 leukemia cell line; 1 /9; format: functional
Mus musculus [7] = assay: Number of survivors on 30th day at dose 6 mg/kg/day in 10 mice implanted with P388 leukemia cell line; 0 /10; format: functional
Mus musculus [8] = assay: Number of survivors on 60th day at dose 11 mg/kg/day in 10 mice implanted with P388 leukemia cell line; 0/10; format: functional
Mus musculus [9] = assay: Number of survivors on 30th day at dose 8 mg/kg/day in 9 mice implanted with P388 leukemia cell line; 0 /9; format: functional
Mus musculus [10] = assay: Percent increase in life span of BDF1 mice after inoculation with P388 leukemia intraperitoneally at a dose of 4 mg/kg per day; conditions: P388, ip
Mus musculus [11] = assay: Percent increase in life span at dose 10 mg/kg/day in 10 mice implanted with P388 leukemia cell line; format: functional
In short: (§1)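 Female DBA2 mice inoculated iv on day 0 with 10^4 P388 cells; single iv treatment on day 1 with drug as sulfate salt in physiological saline. Survival followed; %ILS from all deaths and survivors as (T/C × 100) − 100, maximal MST 30 days; survivors counted on days 30 and 60. Most experiments confirmed three times.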

Mus musculus [12] = assay: Percent increase in life span of BDF1 mice after inoculation with P388 leukemia cells intraperitoneally at a dose of 0.33 mg/kg per day for 1-9 scheduled days; conditions: P388, ip
Mus musculus [13] = assay: Percent increase in life span at dose 65 mg/kg/day in 7 mice implanted with P388 leukemia cell line for 1,8,15 schedule day in Exp-2; format: functional
In short: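 Female DBA2 mice inoculated iv on day 0 with 10^5 P388 cells; iv dosing of sulfate salts in physiological saline on day 1 only or on days 1, 8 and 15. %ILS from all deaths and survivors as (T/C × 100) − 100, maximal MST 60 days; survivors scored on day 60.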

Mus musculus [14] = assay: Number of survivors on 60th day at dose 60 mg/kg/day in 10 mice implanted with P388 leukemia cell line for 1st scheduled day; 0/9; format: functional
Mus musculus [15] = assay: Number of survivors on 30th day at dose 55 mg/kg/day in 10 mice implanted with P388 leukemia cell line for 1st scheduled day; 1/10; format: functional
Mus musculus [16] = assay: Number of survivors of DBA2 mice on 30th day after inoculation with L1210 leukemia cell line intravenously at a dose of 58 mg/kg/day; 0/10; format: functional; conditions: route intravenous
Mus musculus [17] = assay: Number of survivors on 30th day at dose 50 mg/kg/day in 10 mice implanted with P388 leukemia cell line; 7/10; format: functional
Mus musculus [18] = assay: Number of survivors of DBA2 mice on 30th day after inoculation with L1210 leukemia cell line intravenously at a dose of 70 mg/kg/day; 0/10; format: functional; conditions: route intravenous
Mus musculus [19] = assay: Percent increase in life span at dose 55 mg/kg/day in 10 mice implanted with P388 leukemia cell line for 1,5,9 schedule days; format: functional
Mus musculus [20] = assay: Percent increase in life span at dose 40 mg/kg/day in 10 mice implanted with P388 leukemia cell line; format: functional; in short: as §1
Mus musculus [21] = assay: Percent increase in life span of DBA2 mice after inoculation with L1210 leukemia intravenously at a dose of 65 mg/kg per day; format: functional; conditions: route intravenous
In short: (§2)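 Female DBA2 mice inoculated iv on day 0 with 10^4 L1210 cells; drugs given iv as sulfate salts in physiological saline, mostly once on day 1. %ILS from all deaths and survivors as (T/C × 100) − 100; survivors scored on days 30 and 60.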

Mus musculus [22] = assay: Number of survivors on 30th day at dose 58 mg/kg/day in 10 mice implanted with P388 leukemia cell line;2/10; format: functional
Mus musculus [23] = assay: Percent increase in life span of DBA2 mice after inoculation with L1210 leukemia intravenously at a dose of 55 mg/kg per day; format: functional; conditions: route intravenous; in short: as §2
Mus musculus [24] = assay: Number of survivors on 30th day at dose 55 mg/kg/day in 10 mice implanted with P388 leukemia cell line for1,5,9 scheduled days; 2/10; format: functional
Mus musculus [25] = assay: Percent increase in life span of DBA2 mice after inoculation with L1210 leukemia intravenously at a dose of 45 mg/kg per day; format: functional; conditions: route intravenous; in short: as §2
Mus musculus [26] = assay: Number of survivors on 60th day at dose 55 mg/kg/day in 10 mice implanted with P388 leukemia cell line for 1,5,9 scheduled days; 1/10; format: functional
Mus musculus [27] = assay: Number of survivors on 60th day at dose 58 mg/kg/day in 10 mice implanted with P388 leukemia cell line; 0/10; format: functional
Mus musculus [28] = assay: Number of survivors on 60th day at dose 4 mg/kg/day in 10 mice implanted with P388 leukemia cell line; 0/9; format: functional
Mus musculus [29] = assay: Percent increase in life span at dose 8 mg/kg/day in 7 mice implanted with P388 leukemia cell line for 1,8,15 schedule days from Exp-1; format: functional
Mus musculus [30] = assay: Number of survivors on 30th day at dose 5 mg/kg/day in 9 mice implanted with P388 leukemia cell line; 1/9; format: functional
Mus musculus [31] = assay: Number of survivors of DBA2 mice on 60th day after inoculation with L1210 leukemia cell line intraperitoneally at a dose of 0.30 mg/kg/day; 0/10; format: functional; conditions: route intraperitoneal
Mus musculus [32] = assay: Number of survivors on 30th day at dose 5 mg/kg/day in 10 mice implanted with P388 leukemia cell line; 0/10; format: functional
Mus musculus [33] = assay: Number of survivors on 30th day at dose 6 mg/kg/day in 10 mice implanted with P388 leukemia cell line; 0/10; format: functional
Mus musculus [34] = assay: Percent increase in life span at dose 2.5 mg/kg/day in 7 mice implanted with P388 leukemia cell line for 1,8,15 scheduled days from Exp-2; format: functional
Mus musculus [35] = assay: Percent increase in life span at dose 3 mg/kg/day in 10 mice implanted with P388 leukemia cell line; 0/10; format: functional
Mus musculus [36] = assay: Number of survivors of DBA2 mice on 30th day after inoculation with L1210 leukemia cell line intraperitoneally at a dose of 2.5 mg/kg/day; 0/10; format: functional; conditions: route intraperitoneal
[37] = Acute iv toxicity against Swiss strain of 100 mice after 8 doses of injection; format: organism-based; conditions: mouse, in vivo

In the case of `CC[C@]1(O)C[C@H]2CN(CCc3c([nH]c4ccccc34)[C@@](C(=O)OC)(c3cc4c(cc3OC)N(C=O)[C@H]3[C@@](O)(C(=O)OC)[C@H](OC(C)=O)[C@]5(CC)C=CCN6CC[C@]43[C@@H]65)C2)C1` [VINCRISTINE], the ILS at 2 mg/kg/day (Mus musculus [1]) is reported as 16%, the ILS at 1.5 mg/kg/day (Mus musculus [2]) is reported as 20.8% and the Survivors (Mus musculus [3]) is reported as 0. The Survivors (Mus musculus [4]) was 0 and the ILS at 2.7 mg/kg/day (Mus musculus [5]) was 64%.

Work on `CC[C@]1(O)C[C@@H]2CN(CCc3c([nH]c4ccccc34)[C@@](C(=O)OC)(c3cc4c(cc3OC)N(C)[C@H]3[C@@](O)(C(=O)OC)[C@H](OC(C)=O)[C@]5(CC)C=CCN6CC[C@]43[C@@H]65)C2)C1` [VINBLASTINE] yielded a Survivors (Mus musculus [6]) of 1, a Survivors (Mus musculus [7]) of 0 and a Survivors (Mus musculus [8]) of 0. For the same compound, the Survivors (Mus musculus [9]) was 0, the ILS at 4 mg/kg/day (Mus musculus [10]) was 0% and the ILS at 10 mg/kg/day (Mus musculus [11]) was 81%. The ILS at 0.33 mg/kg/day (Mus musculus [12]) was 74%.

In the case of `CCOC(=O)[C@H](Cc1c[nH]c2ccccc12)NC(=O)[C@@]1(O)[C@H](O)[C@]2(CC)C=CCN3CC[C@@]4(c5cc([C@@]6(C(=O)OC)C[C@H]7C[N@](CCc8c6[nH]c6ccccc86)C[C@](O)(CC)C7)c(OC)cc5N(C)[C@@]14C)[C@@H]32`, the ILS (Mus musculus [13]) is reported as 40% and 108%, the Survivors (Mus musculus [14]) is reported as 0 and the Survivors (Mus musculus [15]) is reported as 1. For the same compound, the Survivors (Mus musculus [16]) was 0, the Survivors (Mus musculus [17]) was 7 and the Survivors (Mus musculus [18]) was 0. The ILS at 55 mg/kg/day (Mus musculus [19]) was greater than 426%, the ILS at 40 mg/kg/day (Mus musculus [20]) was 58.8% and the ILS at 65 mg/kg/day (Mus musculus [21]) was 71%. The Survivors (Mus musculus [22]) was 2, the ILS at 55 mg/kg/day (Mus musculus [23]) was 55.3% and the Survivors (Mus musculus [24]) was 2. The ILS at 45 mg/kg/day (Mus musculus [25]) was 92%, the Survivors (Mus musculus [26]) was 1 and the Survivors (Mus musculus [27]) was 0.

Work on `CCOC(=O)[C@@H](NC(=O)[C@@]1(O)[C@H](O)[C@]2(CC)C=CCN3CC[C@@]4(c5cc([C@@]6(C(=O)OC)C[C@H]7C[N@](CCc8c6[nH]c6ccccc86)C[C@](O)(CC)C7)c(OC)cc5N(C)[C@@]14C)[C@@H]32)[C@@H](C)CC` yielded a Survivors (Mus musculus [28]) of 0, an ILS at 8 mg/kg/day (Mus musculus [29]) of 119% and a Survivors (Mus musculus [30]) of 1.

Work on `CC[C@]1(O)C[C@@H]2CN(CCc3c([nH]c4ccccc34)[C@@](C(=O)OC)(c3cc4c(cc3OC)N(C)[C@H]3[C@@](O)(C(N)=O)[C@H](O)[C@]5(CC)C=CCN6CC[C@]43[C@@H]65)C2)C1` [VINDESINE] yielded a Survivors (Mus musculus [31]) of 0, a Survivors (Mus musculus [32]) of 0 and a Survivors (Mus musculus [33]) of 0. It also gave an ILS at 2.5 mg/kg/day (Mus musculus [34]) of 13%, an ILS at 3 mg/kg/day (Mus musculus [35]) of 49.2% and a Survivors (Mus musculus [36]) of 0. The LD50 [37] was 13.8 mg/kg.
